Assay results published in ChEMBL document CHEMBL1255468 (Antimicrob Agents Chemother, 2010).
The source made the active and inactive calls. The rule behind the calls is not given here.

How the values were obtained:
Trypanosoma cruzi [1] = experiment: Antitrypanosomal activity against Trypanosoma cruzi Y infected in mouse assessed as decrease in mouse mortality at 200 mg/kg, po after 20 days post infection; format: functional, organism-based; parameters: dose 200 mg/kg
Outline: (§1)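 Male Swiss mice (6–8 weeks, 18–20 g), 8–10 per group, infected i.p. with 10^4 bloodstream trypomastigotes (Y strain). On dpi 5, a single 200 mg/kg oral gavage dose was given in water with 10% Tween-80. Parasitemia was counted daily from dpi 6 to 21 by the Pizzi-Brener method. Body weight was recorded weekly. Mortality was recorded daily, and cumulative mortality at 40 dpi and M50 were calculated.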

Trypanosoma cruzi [2] = experiment: Antitrypanosomal activity against Trypanosoma cruzi Y infected in mouse assessed as decrease in parasitemia in blood at 200 mg/kg, po upto 40 days post infection; format: functional; outline: as §1
Trypanosoma cruzi [3] = experiment: Antitrypanosomal activity against Trypanosoma cruzi amastigotes infected in mouse peritoneal macrophages assessed as endocytic index after 2 day; format: functional, organism-based; settings: 48 h
Outline: (§2)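 Swiss mouse peritoneal macrophages (3 × 10^5/well) were plated for 24 h, then infected with Y-strain trypomastigotes (10:1) in DMEM with 10% FCS for 3 h. Free parasites were washed off, and compounds were added at 2.5–30 µM final for 1–4 days. Cells were fixed in Bouin's solution and stained with Giemsa. Percent infection and endocytic index (parasites/100 cells) were counted, and IC50 was derived. Three independent experiments.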

Mus musculus [4] = experiment: Toxicity in mouse assessed as GPT level in blood at 100 mg/kg, po after 4 days; format: organism-based; parameters: dose 100 mg/kg, route oral; settings: in vivo, 96 h
Outline: (§3)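 Uninfected male Swiss mice, 8–10 per group, received by gavage either a single 400 mg/kg dose or 10 doses of 100 mg/kg (vehicle water with 10% Tween-80). GOT, GPT and urea were measured directly in blood with the Reflotron system, and body weight was recorded. Single-dose toxicity was analyzed 4 days after treatment.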

Trypanosoma cruzi [5] = experiment: Antitrypanosomal activity against Trypanosoma cruzi trypomastigotes assessed as alteration in flagellar structure with membrane expansion at […] after 24 hrs by Transmission electron microscopy; format: functional, organism-based
Mus musculus [6] = experiment: Toxicity in mouse assessed as body weight at 400 mg/kg, po after 4 days; format: organism-based; parameters: dose 400 mg/kg, route oral; settings: in vivo, 96 h; outline: as §3
Trypanosoma cruzi [7] = experiment: Antitrypanosomal activity against Trypanosoma cruzi amastigotes infected in mouse embryo heart muscle cells assessed as endocytic index; format: functional, organism-based
Outline: (§4)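 Mouse embryo heart muscle cells (10^5/well) were plated on gelatin-coated coverslips and infected after 24 h with trypomastigotes at 10:1 parasite/host cell. After another 24 h, cultures were washed and exposed to compounds at 10–40 µM final. At intervals, cells were fixed in Bouin's solution and stained with Giemsa. Percent infection and endocytic index (parasites/100 cells) were counted, and IC50 was derived.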

Mus musculus [8] = experiment: Toxicity in mouse assessed as urea level in blood at 100 mg/kg, po after 4 days; format: organism-based; parameters: dose 100 mg/kg, route oral; settings: in vivo, 96 h; outline: as §3
Trypanosoma cruzi [9] = experiment: Antitrypanosomal activity against Trypanosoma cruzi amastigotes infected in mouse peritoneal macrophages assessed as endocytic index after 3 day; format: functional, organism-based; settings: 72 h; outline: as §2
Trypanosoma cruzi [10] = experiment: Antitrypanosomal activity against Trypanosoma cruzi amastigotes infected in mouse peritoneal macrophages assessed as inhibition of infection after 4 day; format: functional, organism-based; settings: 96 h; outline: as §2
Trypanosoma cruzi [11] = experiment: Antitrypanosomal activity against Trypanosoma cruzi infected in mouse assessed as decrease in mortality rate at 100 mg/kg, po after 6 days post infection; format: functional, organism-based; parameters: dose 100 mg/kg
Outline: (§5)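 Male Swiss mice, 8–10 per group, infected i.p. with 10^4 bloodstream trypomastigotes. From dpi 6, mice received 10 consecutive daily gavage doses of 100 mg/kg in water with 10% Tween-80. Parasitemia was read daily on dpi 6–21 by the Pizzi-Brener method. Mortality was noted daily, and %CM at 40 dpi and M50 were calculated.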

Trypanosoma cruzi [12] = experiment: Antitrypanosomal activity against Trypanosoma cruzi Y infected in mouse assessed as decrease in mouse mortality at 200 mg/kg, po upto 40 days post infection; format: functional, organism-based; parameters: dose 200 mg/kg; outline: as §1
[13] = Selectivity index, ratio of LC50 for mouse HMC to IC50 for inhibition of Trypanosoma cruzi amastigotes
[14] = Cytotoxicity against Swiss mouse peritoneal macrophages after 48 hrs by MTT assay; format: cell-based, Peritoneal macrophage cell; settings: read-out: LC50
Outline: (§6)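 Uninfected host cells were exposed to compounds at 37°C for 2 days, with compound stocks in DMSO. Cells were Swiss mouse peritoneal macrophages or primary mouse embryo heart muscle cells (18-day embryos, trypsin/collagenase dissociated, gelatin-coated coverslips, DMEM with horse and fetal calf sera, chicken embryo extract). Viability was read by MTT at 490 nm to give LC50.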

Trypanosoma cruzi [15] = experiment: Antitrypanosomal activity against Trypanosoma cruzi amastigotes infected in mouse peritoneal macrophages assessed as inhibition of infection after 2 day; format: functional, organism-based; settings: 48 h; outline: as §2
Mus musculus [16] = experiment: Toxicity in mouse assessed as GOT level in blood at 100 mg/kg, po after 4 days; format: organism-based; parameters: dose 100 mg/kg, route oral; settings: in vivo, 96 h; outline: as §3
Mus musculus [17] = experiment: Toxicity in mouse assessed as GOT level in blood at 400 mg/kg, po after 4 days; format: organism-based; parameters: dose 400 mg/kg, route oral; settings: in vivo, 96 h; outline: as §3
Trypanosoma cruzi [18] = experiment: Antitrypanosomal activity against Trypanosoma cruzi amastigotes infected in mouse embryo heart muscle cells assessed as inhibition of infection; format: functional, organism-based; settings: TDE = time-dependent effect; outline: as §4
Trypanosoma cruzi [19] = experiment: Antitrypanosomal activity against Trypanosoma cruzi amastigotes infected in mouse peritoneal macrophages assessed as endocytic index after 1 day; format: functional, organism-based; settings: 24 h; outline: as §2
Trypanosoma cruzi [20] = experiment: Antitrypanosomal activity against Trypanosoma cruzi amastigotes infected in mouse peritoneal macrophages assessed as inhibition of infection after 1 day; format: functional, organism-based; settings: 24 h; outline: as §2
Trypanosoma cruzi [21] = experiment: Antitrypanosomal activity against Trypanosoma cruzi Y infected in mouse assessed as decrease in mouse mortality at 200 mg/kg, po after 16 days post infection; format: functional; parameters: scale not given: the % may be the effect or the level left
Outline: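 Male albino Swiss mice (6 to 8 weeks, 18 to 20 g), 8 to 10 per group, infected i.p. with 10^4 Y-strain bloodstream trypomastigotes. […] Parasitemia checked daily by Pizzi-Brener method; mortality noted daily to 40 dpi, cumulative mortality and M50 calculated.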

[22] = Cytotoxicity against swiss mouse HMC after 48 hrs by MTT assay; settings: read-out: LC50; outline: as §6
Mus musculus [23] = experiment: Toxicity in mouse assessed as GPT level in blood at 400 mg/kg, po after 4 days; format: organism-based; parameters: dose 400 mg/kg, route oral; settings: in vivo, 96 h; outline: as §3
Trypanosoma cruzi [24] = experiment: Antitrypanosomal activity against Trypanosoma cruzi amastigotes infected in mouse embryo heart muscle cells assessed as inhibition of infection after 24 hrs; format: functional, organism-based; outline: as §4
Trypanosoma cruzi [25] = experiment: Antitrypanosomal activity against Trypanosoma cruzi infected in mouse assessed as reduction in inflammatory foci in cardiac muscle at 100 mg/kg, po after 6 days post infection; format: functional, organism-based; parameters: dose 100 mg/kg; settings: Muscle tissue
Outline: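 Infected mice were dosed by gavage at 100 mg/kg daily for 10 days from dpi 6. Two mice per group were euthanized at 14 dpi. Paraffin heart sections were stained with hematoxylin-eosin. Under a 40× objective, parasite nests and inflammatory foci (≥10 mononuclear cells) were counted per mm2 over 30 fields.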

Trypanosoma cruzi [26] = experiment: Antitrypanosomal activity against Trypanosoma cruzi amastigotes infected in mouse peritoneal macrophages assessed as inhibition of infection after 3 day; format: functional, organism-based; settings: 72 h; outline: as §2
Mus musculus [27] = experiment: Toxicity in mouse assessed as urea level in blood at 400 mg/kg, po after 4 days; format: organism-based; parameters: dose 400 mg/kg, route oral; settings: in vivo, 96 h; outline: as §3
[28] = Selectivity index, ratio of LC50 for mouse peritoneal macrophages to IC50 for inhibition of Trypanosoma cruzi amastigotes
Outline: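 SI = LC50/IC50 in peritoneal macrophages. LC50 came from the 2-day MTT assay on uninfected macrophages. Cells were Bouin-fixed and Giemsa-stained, and endocytic index (parasites/100 cells) was counted. Three independent experiments.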

Trypanosoma cruzi [29] = experiment: Antitrypanosomal activity against Trypanosoma cruzi trypomastigotes assessed as alteration in autophagosome-like structure formation at […] after 24 hrs by Transmission electron microscopy; format: functional, organism-based
Trypanosoma cruzi [30] = experiment: Antitrypanosomal activity against Trypanosoma cruzi trypomastigotes assessed as alteration in nuclear envelop dilation at […] after 24 hrs by Transmission electron microscopy; format: functional, organism-based
Trypanosoma cruzi [31] = experiment: Antitrypanosomal activity against Trypanosoma cruzi amastigotes infected in mouse peritoneal macrophages assessed as endocytic index after 4 day; format: functional, organism-based; settings: 96 h; outline: as §2
Trypanosoma cruzi [32] = experiment: Antitrypanosomal activity against Trypanosoma cruzi trypomastigotes assessed as parasite body rounding at […] after 24 hrs by scanning electron microscopy; format: functional, organism-based
Trypanosoma cruzi [33] = experiment: Antitrypanosomal activity against Trypanosoma cruzi infected in mouse assessed as decrease in parasitemia in blood at 100 mg/kg, po after 6 days post infection; format: functional; outline: as §5
Trypanosoma cruzi [34] = experiment: Antitrypanosomal activity against Trypanosoma cruzi amastigotes infected in mouse peritoneal macrophages assessed as inhibition of infection at 30 uM after 1-4 days; format: functional, organism-based; outline: as §2
Trypanosoma cruzi [35] = experiment: Antitrypanosomal activity against Trypanosoma cruzi trypomastigotes assessed as alteration in autophagosome-like structure formation at 17 uM after 24 hrs by Transmission electron microscopy; format: functional, organism-based
Outline: (§7)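 Y-strain bloodstream trypomastigotes (5 × 10^6/ml) were treated for 24 h, washed in PBS, and fixed in 2.5% glutaraldehyde in 0.1 M cacodylate (pH 7.2). They were postfixed with OsO4/ferricyanide/CaCl2, dehydrated in acetone, and embedded in epoxy. Ultrathin sections were stained with uranyl acetate and lead citrate and examined by transmission EM.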

Trypanosoma cruzi [36] = experiment: Antitrypanosomal activity against Trypanosoma cruzi amastigotes infected in mouse peritoneal macrophages assessed as endocytic index at 30 uM after 1-4 days; format: functional, organism-based; outline: as §2
Trypanosoma cruzi [37] = experiment: Antitrypanosomal activity against Trypanosoma cruzi amastigotes infected in mouse embryo heart muscle cells assessed as endocytic index at 40 uM; format: functional, organism-based; outline: as §4
Trypanosoma cruzi [38] = experiment: Antitrypanosomal activity against Trypanosoma cruzi trypomastigotes assessed as increase in vesicles size near the flagellar pocket at 17 uM after 24 hrs by Transmission electron microscopy; format: functional, organism-based; outline: as §7
Trypanosoma cruzi [39] = experiment: Antitrypanosomal activity against Trypanosoma cruzi trypomastigotes assessed as parasite body rounding at 17 uM after 24 hrs by scanning electron microscopy; format: functional, organism-based
Outline: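 Trypomastigotes (5 × 10^6/ml) were treated for 24 h and adhered to poly-L-lysine coverslips. They were fixed in 2.5% glutaraldehyde in 0.1 M cacodylate (pH 7.2) for 40 min and postfixed for 30 min in 1% OsO4, 0.8% ferricyanide and 2.5 mM CaCl2. Samples were acetone-dehydrated, critical-point dried, gold-coated (20 nm) and examined by scanning EM.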

For `Cn1c([N+](=O)[O-])cnc1-c1nnc(N/N=C\c2ccc([N+](=O)[O-])cc2)s1`, the Activity (Trypanosoma cruzi [1]) was “inactive” and the Activity (Trypanosoma cruzi [2]) was “Active”.

For `Cn1c([N+](=O)[O-])cnc1-c1nnc(N/N=C\c2ccc(O)c(O)c2)s1` [BRAZILIZONE A], the IC50 (Trypanosoma cruzi [3]) was 2.2 µM, the Activity (Mus musculus [4]) was “Non-toxic” and the Activity (Trypanosoma cruzi [5]) was “Active”. For the same compound, the Activity (Mus musculus [6]) was 25.8 g, the IC50 (Trypanosoma cruzi [7]) was 7.6 µM and the Activity (Mus musculus [8]) was “Non-toxic”. For the same compound, the IC50 (Trypanosoma cruzi [9]) was 1.4 µM, the IC50 (Trypanosoma cruzi [10]) was 1.7 µM and the Activity (Trypanosoma cruzi [11]) was “inactive”. The Activity (Trypanosoma cruzi [12]) was “inactive”, the fold change (FC) [13] was greater than 32 and the CC50 at 48 h [14] was greater than 60 µM. The IC50 (Trypanosoma cruzi [15]) was 4.4 µM, the Activity (Mus musculus [16]) was “Non-toxic” and the Activity (Mus musculus [17]) was 62.4 U/L. For the same compound, the Activity (Trypanosoma cruzi [18]) was “tde”, the IC50 (Trypanosoma cruzi [19]) was 2 µM and the IC50 (Trypanosoma cruzi [20]) was 2.1 µM. For the same compound, the Activity (Trypanosoma cruzi [21]) was 50%, the CC50 at 48 h [22] was greater than 240 µM and the Activity (Mus musculus [23]) was 22.7 U/L. For the same compound, the Activity (Trypanosoma cruzi [24]) was “Dose-dependent effect”, the Activity (Trypanosoma cruzi [25]) was “inactive” and the Activity (Trypanosoma cruzi [2]) was “inactive”. For the same compound, the IC50 (Trypanosoma cruzi [26]) was 2.6 µM, the Activity (Mus musculus [27]) was 51.6 mg/dL and the “Ratio LC50/IC50” value [28] was greater than 27. For the same compound, the Activity (Trypanosoma cruzi [29]) was “Active”, the Activity (Trypanosoma cruzi [30]) was “Active” and the IC50 (Trypanosoma cruzi [31]) was 1.9 µM. For the same compound, the Activity (Trypanosoma cruzi [32]) was “Active” and the Activity (Trypanosoma cruzi [33]) was “inactive”.

With `Cn1c([N+](=O)[O-])cnc1-c1nnc(N/N=C\c2ccccc2O)s1` the Activity (Trypanosoma cruzi [12]) was “inactive” and the Activity (Trypanosoma cruzi [2]) was “inactive”.

With `Cn1c([N+](=O)[O-])cnc1-c1nnc(N/N=C\c2ccc(Br)cc2)s1` the Activity (Trypanosoma cruzi [34]) was “inactive”, the Activity (Mus musculus [6]) was 25.2 g and the Activity (Trypanosoma cruzi [35]) was “Active”. For the same compound, the Activity (Trypanosoma cruzi [36]) was “inactive”, the Activity (Trypanosoma cruzi [11]) was “Active” and the Activity (Trypanosoma cruzi [37]) was “inactive”. For the same compound, the Activity (Trypanosoma cruzi [12]) was “Active”, the CC50 at 48 h [14] was greater than 60 µM and the Activity (Trypanosoma cruzi [38]) was “Active”. The Activity (Mus musculus [17]) was 118 U/L, the CC50 at 48 h [22] was greater than 120 µM and the Activity (Mus musculus [23]) was 27.9 U/L. The Activity (Trypanosoma cruzi [25]) was “Active”, the Activity (Trypanosoma cruzi [2]) was 60% and the Activity (Mus musculus [27]) was 62.7 mg/dL. For the same compound, the Activity (Trypanosoma cruzi [39]) was “Active” and the Activity (Trypanosoma cruzi [33]) was “inactive”.
